According to ChEMBL document CHEMBL1138468, “Potent, brain-penetrant, hydroisoindoline-based human neurokinin-1 receptor antagonists” (J Med Chem, 2009):

Legend:
[1] = Half life in dog at 0.5 mg/kg, iv and 1 mg/kg, po; format: ADME, organism-based, Canis lupus familiaris; conditions: in vivo
Summary of the method: (§1)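 Dogs and monkeys dosed at 0.5 mg/kg iv and 1 mg/kg po; plasma sampled to derive clearance, Vdss, half-life, oral bioavailability and dose-normalised oral AUC(0-∞).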

[2] = target: Cytochrome P450 3A4 (Homo sapiens, UniProt P08684); experiment: Inhibition of human CYP3A4; format: ADME
[3] = Bioavailability in rat at 1 mg/kg, iv and 2 mg/kg; format: ADME, organism-based; conditions: in vivo
Summary of the method: (§2)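 Rats dosed at 1 mg/kg iv and 2 mg/kg po; plasma pharmacokinetics (clearance, Vdss, half-life, oral bioavailability) derived.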

[4] = Plasma clearance in rat at 1 mg/kg, iv and 2 mg/kg, po; format: ADME, organism-based; summary of the method: as §2
[5] = Volume of distribution at steady state in rat at 1 mg/kg, iv and 2 mg/kg, po; format: ADME, organism-based; conditions: in vivo, read-out: Vdss; summary of the method: as §2
[6] = Half life in monkey at 0.5 mg/kg, iv and 1 mg/kg, po; format: ADME, organism-based, Macaca mulatta; conditions: rhesus monkey, in vivo; summary of the method: as §1
[7] = tested on: Gerbillinae; experiment: in iv dosed gerbils plasma assessed as inhibition of GR-73632-induced foot tapping after 24 hrs
[8] = target: Cytochrome P450 2D6 (Homo sapiens, UniProt P10635); experiment: Inhibition of human CYP2D6; format: ADME
[9] = Volume of distribution at steady state in dog at 0.5 mg/kg, iv and 1 mg/kg, po; format: ADME, organism-based, Canis lupus familiaris; conditions: in vivo, read-out: Vdss; summary of the method: as §1
[10] = Bioavailability in monkey at 0.5 mg/kg, iv and 1 mg/kg, po; format: ADME, organism-based, Macaca mulatta; conditions: rhesus monkey, in vivo; summary of the method: as §1
[11] = tested on: Rhesus monkey; experiment: Ex vivo NK1 receptor occupancy in rhesus monkey brain at plasma level of 5 ng/ml; format: functional, Macaca mulatta
Summary of the method: (§3)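 Rhesus PET with [18F]SPARQ: striatal binding compared before and during steady-state plasma drug level, achieved by iv bolus plus matched constant iv infusion continued through imaging; occupancy vs plasma concentration fit to three-parameter Hill equation.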

[12] = Bioavailability in dog at 0.5 mg/kg, iv and 1 mg/kg, po; format: ADME, organism-based, Canis lupus familiaris; conditions: in vivo; summary of the method: as §1
[13] = target: T1, Cytochrome P450 1A2 (Homo sapiens, UniProt P05177); experiment: Inhibition of human CYP1A2; format: ADME
T1 sequence (P05177 whole entry): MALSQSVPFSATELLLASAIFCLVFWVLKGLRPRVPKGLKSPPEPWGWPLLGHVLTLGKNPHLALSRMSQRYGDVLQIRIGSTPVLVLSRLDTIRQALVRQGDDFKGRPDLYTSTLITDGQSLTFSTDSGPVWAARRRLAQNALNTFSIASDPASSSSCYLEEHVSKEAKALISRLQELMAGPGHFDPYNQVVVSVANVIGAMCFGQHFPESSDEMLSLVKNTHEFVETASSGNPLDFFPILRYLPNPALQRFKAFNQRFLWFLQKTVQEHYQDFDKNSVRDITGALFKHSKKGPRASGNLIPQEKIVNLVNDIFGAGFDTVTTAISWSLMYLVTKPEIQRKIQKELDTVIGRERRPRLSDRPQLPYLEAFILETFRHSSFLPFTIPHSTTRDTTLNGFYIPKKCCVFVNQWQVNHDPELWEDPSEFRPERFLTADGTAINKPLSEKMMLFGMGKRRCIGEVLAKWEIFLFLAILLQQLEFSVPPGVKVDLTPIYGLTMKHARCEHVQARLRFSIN

[14] = target: T2, Neuromedin-K receptor (Homo sapiens, UniProt P29371); experiment: Binding affinity to human NK3 receptor
T2 sequence (P29371 whole entry): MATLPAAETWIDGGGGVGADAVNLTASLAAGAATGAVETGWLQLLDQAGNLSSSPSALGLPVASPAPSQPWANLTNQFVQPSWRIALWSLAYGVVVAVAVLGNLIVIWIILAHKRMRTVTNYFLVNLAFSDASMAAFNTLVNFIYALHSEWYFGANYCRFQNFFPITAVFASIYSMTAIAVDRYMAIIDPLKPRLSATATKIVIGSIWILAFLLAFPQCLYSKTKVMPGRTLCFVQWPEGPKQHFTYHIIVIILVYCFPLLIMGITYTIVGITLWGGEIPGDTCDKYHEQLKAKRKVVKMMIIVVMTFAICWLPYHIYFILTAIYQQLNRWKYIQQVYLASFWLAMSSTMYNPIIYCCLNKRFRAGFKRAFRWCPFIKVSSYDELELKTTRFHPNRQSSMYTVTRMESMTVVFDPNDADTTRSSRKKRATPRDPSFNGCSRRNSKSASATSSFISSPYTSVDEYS

[15] = target: Cytochrome P450 2C19 (Homo sapiens, UniProt P33261); experiment: Inhibition of human CYP2C19; format: ADME
[16] = tested on: Gerbillinae; experiment: Toxicity in iv dosed gerbils plasma assessed as inhibition of GR-73632-induced foot tapping after 1 hr; format: organism-based
[17] = target: T3, Cytochrome P450 2C8 (Homo sapiens, UniProt P10632); experiment: Inhibition of human CYP2C8; format: ADME
T3 sequence (P10632 whole entry): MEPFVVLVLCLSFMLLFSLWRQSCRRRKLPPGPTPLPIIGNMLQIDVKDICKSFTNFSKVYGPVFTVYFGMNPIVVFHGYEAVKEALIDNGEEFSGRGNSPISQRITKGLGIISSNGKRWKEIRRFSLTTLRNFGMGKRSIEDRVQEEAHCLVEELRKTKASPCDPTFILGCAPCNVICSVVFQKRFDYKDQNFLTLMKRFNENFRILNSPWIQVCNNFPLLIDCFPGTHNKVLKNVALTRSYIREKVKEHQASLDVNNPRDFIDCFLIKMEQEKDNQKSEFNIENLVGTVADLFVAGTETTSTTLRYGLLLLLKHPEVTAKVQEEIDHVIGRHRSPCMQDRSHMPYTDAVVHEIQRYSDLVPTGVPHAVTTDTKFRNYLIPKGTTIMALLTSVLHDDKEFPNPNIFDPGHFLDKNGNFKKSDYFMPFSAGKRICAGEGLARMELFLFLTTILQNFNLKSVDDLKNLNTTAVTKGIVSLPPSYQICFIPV

[18] = Plasma clearance in monkey at 0.5 mg/kg, iv and 1 mg/kg, po; format: ADME, organism-based, Macaca mulatta; conditions: rhesus monkey; summary of the method: as §1
[19] = target: Cytochrome P450 2C9 (Homo sapiens, UniProt P11712); experiment: Inhibition of human CYP2C9; format: ADME
[20] = target: T4, Substance-K receptor (Homo sapiens, UniProt P21452); experiment: Binding affinity to human NK2 receptor
T4 sequence (P21452 whole entry): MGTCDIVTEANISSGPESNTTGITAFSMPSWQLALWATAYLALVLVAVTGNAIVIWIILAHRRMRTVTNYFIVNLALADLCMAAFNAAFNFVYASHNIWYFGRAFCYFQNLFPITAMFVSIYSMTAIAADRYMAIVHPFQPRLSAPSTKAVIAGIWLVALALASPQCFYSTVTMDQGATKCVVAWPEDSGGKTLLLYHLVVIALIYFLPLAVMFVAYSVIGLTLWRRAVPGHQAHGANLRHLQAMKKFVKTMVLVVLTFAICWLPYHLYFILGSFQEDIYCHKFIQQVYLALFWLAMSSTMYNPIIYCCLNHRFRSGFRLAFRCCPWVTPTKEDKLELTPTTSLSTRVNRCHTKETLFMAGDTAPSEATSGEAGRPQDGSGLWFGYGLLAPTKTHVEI

[21] = Volume of distribution at steady state in monkey at 0.5 mg/kg, iv and 1 mg/kg, po; format: ADME, organism-based, Macaca mulatta; conditions: rhesus monkey, in vivo, read-out: Vdss; summary of the method: as §1
[22] = target: T5, Substance-P receptor (Homo sapiens, UniProt P25103); experiment: Displacement of [125I]substance P human recombinant NK1 receptor expressed in CHO cells in absence of human serum albumin; format: cell-based
Summary of the method: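 Competitive radioligand binding with [125I]substance P on CHO cells stably expressing recombinant hNK1 receptor; IC50 determined without and with 50% human serum.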

[23] = tested on: Gerbillinae; experiment: Toxicity in iv dosed gerbils brain assessed as inhibition of GR-73632-induced foot tapping after 1 hr; format: organism-based; conditions: in vivo
[24] = Half life in rat at 1 mg/kg, iv and 2 mg/kg, po; format: ADME, organism-based; conditions: in vivo; summary of the method: as §2
[25] = tested on: Gerbillinae; experiment: Toxicity in iv dosed gerbils brain assessed as inhibition of GR-73632-induced foot tapping after 24 hrs; format: organism-based; conditions: in vivo
[26] = target: T5, Substance-P receptor; experiment: Antagonist activity at human NK1 receptor expressed in CHO cells assessed as inhibition of substance P-induced IP1 formation at 100 nM; format: functional, cell-based; design: scale not given: the % may be the effect or the level left
Summary of the method: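 CHO cells stably expressing recombinant human NK1 receptor; substance-P-evoked IP-1 formation measured with antagonist present at 100 nM; value given as % of substance P response remaining.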

[27] = tested on: Rhesus monkey; experiment: Ex vivo NK1 receptor occupancy in rhesus monkey brain at plasma level of 37 ng/ml; format: functional, Macaca mulatta; summary of the method: as §3
[28] = Plasma clearance in dog at 0.5 mg/kg, iv and 1 mg/kg, po; format: ADME, organism-based, Canis lupus familiaris; summary of the method: as §1
[29] = tested on: Rhesus monkey; experiment: Ex vivo NK1 receptor occupancy in rhesus monkey brain at plasma level of 390 ng/ml; format: functional, Macaca mulatta
[30] = species: Macaca mulatta; experiment: Ex vivo NK1 receptor occupancy in rhesus brain at plasma level of 31 ng/ml

T5 sequence (P25103 whole entry): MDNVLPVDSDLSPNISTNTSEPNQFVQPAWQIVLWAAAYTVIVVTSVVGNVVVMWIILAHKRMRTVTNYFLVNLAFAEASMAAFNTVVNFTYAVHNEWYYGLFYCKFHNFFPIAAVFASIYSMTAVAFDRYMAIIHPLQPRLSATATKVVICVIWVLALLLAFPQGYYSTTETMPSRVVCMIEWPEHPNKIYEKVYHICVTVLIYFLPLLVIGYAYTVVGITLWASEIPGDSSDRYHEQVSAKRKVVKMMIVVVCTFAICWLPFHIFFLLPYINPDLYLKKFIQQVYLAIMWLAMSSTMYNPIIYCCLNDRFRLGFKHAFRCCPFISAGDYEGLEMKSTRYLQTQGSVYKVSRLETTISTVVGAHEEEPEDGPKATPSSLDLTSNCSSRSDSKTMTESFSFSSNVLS
Cytochrome P450 3A4, sequence (P08684 whole entry): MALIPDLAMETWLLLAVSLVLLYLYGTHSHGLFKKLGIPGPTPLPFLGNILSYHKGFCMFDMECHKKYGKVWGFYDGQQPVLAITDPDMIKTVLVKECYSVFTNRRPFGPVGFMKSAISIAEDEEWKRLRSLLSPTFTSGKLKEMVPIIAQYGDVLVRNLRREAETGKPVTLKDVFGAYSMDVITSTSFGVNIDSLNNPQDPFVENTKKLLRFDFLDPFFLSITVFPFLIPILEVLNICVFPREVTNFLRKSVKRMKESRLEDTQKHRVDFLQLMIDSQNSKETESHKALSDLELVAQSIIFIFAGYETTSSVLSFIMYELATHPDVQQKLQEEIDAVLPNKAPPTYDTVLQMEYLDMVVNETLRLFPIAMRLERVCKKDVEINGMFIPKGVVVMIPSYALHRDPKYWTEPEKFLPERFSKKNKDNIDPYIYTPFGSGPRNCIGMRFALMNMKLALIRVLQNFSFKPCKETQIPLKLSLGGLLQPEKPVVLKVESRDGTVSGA
Cytochrome P450 2C9, sequence (P11712 whole entry): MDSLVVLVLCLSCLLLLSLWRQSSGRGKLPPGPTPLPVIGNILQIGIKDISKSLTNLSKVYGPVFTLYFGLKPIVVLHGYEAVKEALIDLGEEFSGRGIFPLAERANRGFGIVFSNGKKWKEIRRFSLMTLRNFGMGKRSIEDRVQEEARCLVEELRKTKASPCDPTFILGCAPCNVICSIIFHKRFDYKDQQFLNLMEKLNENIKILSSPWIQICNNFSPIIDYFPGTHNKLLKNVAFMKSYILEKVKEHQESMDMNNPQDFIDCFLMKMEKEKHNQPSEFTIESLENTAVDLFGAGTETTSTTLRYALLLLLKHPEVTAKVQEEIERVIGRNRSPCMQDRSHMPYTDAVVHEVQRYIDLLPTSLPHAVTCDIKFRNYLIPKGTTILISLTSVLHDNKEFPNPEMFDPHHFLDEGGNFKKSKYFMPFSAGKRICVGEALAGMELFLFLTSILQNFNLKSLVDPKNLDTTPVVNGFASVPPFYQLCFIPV
Cytochrome P450 2C19, sequence (P33261 whole entry): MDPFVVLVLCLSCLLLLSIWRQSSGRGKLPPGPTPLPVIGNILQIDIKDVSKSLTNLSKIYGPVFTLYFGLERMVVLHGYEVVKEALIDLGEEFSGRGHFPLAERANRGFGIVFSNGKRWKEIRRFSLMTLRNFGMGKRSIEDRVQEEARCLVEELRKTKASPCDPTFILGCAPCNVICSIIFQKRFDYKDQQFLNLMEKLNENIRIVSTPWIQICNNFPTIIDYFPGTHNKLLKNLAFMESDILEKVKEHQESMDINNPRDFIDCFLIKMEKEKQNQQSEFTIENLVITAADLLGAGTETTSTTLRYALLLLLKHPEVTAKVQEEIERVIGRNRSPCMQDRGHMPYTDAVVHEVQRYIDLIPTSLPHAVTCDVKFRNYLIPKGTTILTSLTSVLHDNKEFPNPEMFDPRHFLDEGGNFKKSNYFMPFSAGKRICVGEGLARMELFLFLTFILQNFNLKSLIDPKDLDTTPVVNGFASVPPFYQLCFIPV
Cytochrome P450 2D6, sequence (P10635 whole entry): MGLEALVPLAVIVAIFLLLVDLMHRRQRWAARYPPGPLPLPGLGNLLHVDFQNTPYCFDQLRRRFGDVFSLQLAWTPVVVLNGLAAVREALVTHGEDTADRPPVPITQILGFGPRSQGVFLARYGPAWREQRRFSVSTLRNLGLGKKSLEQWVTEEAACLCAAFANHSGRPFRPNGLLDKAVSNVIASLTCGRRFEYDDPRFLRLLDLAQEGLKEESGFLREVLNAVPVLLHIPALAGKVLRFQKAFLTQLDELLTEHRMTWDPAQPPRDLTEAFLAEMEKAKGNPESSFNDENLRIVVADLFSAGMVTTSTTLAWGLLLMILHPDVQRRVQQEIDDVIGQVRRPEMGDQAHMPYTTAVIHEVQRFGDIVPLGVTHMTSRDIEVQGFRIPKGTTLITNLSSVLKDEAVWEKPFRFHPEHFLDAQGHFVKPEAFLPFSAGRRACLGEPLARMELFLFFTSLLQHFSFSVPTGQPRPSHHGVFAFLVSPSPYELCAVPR

## C[C@@H](O[C@H]1CC[C@@H]2CN(C3=CC(=O)CC3)C[C@H]2[C@@H]1c1ccc(F)cc1)c1cc(C(F)(F)F)cc(C(F)(F)F)c1 [SERLOPITANT]
[1]
  half-life: 31 h
[2]
  IC50: 39000 nM
[3]
  bioavailability: 40%
[4]
  clearance: 0.7 mL/min/kg
[5]
  Vd: 1.5 L/kg
[6]
  half-life: 24 h
[7]
  IC50: 6 nM
[8]
  IC50: 35000 nM
[9]
  Vd: 2 L/kg
[10]
  bioavailability: 69%
[11]
  Activity: 50%
[12]
  bioavailability: 71%
[13]
  IC50: > 100000 nM
[14]
  Ki: 2400 nM
[15]
  IC50: 29000 nM
[16]
  IC50: 6.5 nM
[17]
  IC50: 58000 nM
[18]
  clearance: 1 mL/min/kg
[19]
  IC50: 30000 nM
[20]
  Ki: 2400 nM
[21]
  Vd: 2 L/kg
[22]
  IC50: 0.06 nM
[23]
  ID50: 0.08 mg/kg
[24]
  half-life: 24 h
[25]
  ID50: 0.46 mg/kg
[26]
  Activity: 5%
[27]
  Activity: 90%
[28]
  clearance: 0.7 mL/min/kg

## C[C@@H](O[C@H]1CC[C@@H]2CN(c3cnccn3)C[C@H]2[C@@H]1c1ccc(F)cc1)c1cc(C(F)(F)F)cc(C(F)(F)F)c1
[22]
  IC50: 0.525 nM
[26]
  Activity: 79%

## C[C@@H](O[C@H]1CC[C@@H]2CN(C)C[C@H]2[C@@H]1c1ccc(F)cc1)c1cc(C(F)(F)F)cc(C(F)(F)F)c1
[22]
  IC50: 0.255 nM
[26]
  Activity: 54%

## CC(=O)N1C[C@H]2CC[C@H](O[C@H](C)c3cc(C(F)(F)F)cc(C(F)(F)F)c3)[C@@H](c3ccc(F)cc3)[C@@H]2C1
[22]
  IC50: 0.11 nM
[26]
  Activity: 40%

## CC1=C(N2C[C@H]3CC[C@H](O[C@H](C)c4cc(C(F)(F)F)cc(C(F)(F)F)c4)[C@@H](c4ccc(F)cc4)[C@@H]3C2)CCC1=O
[22]
  IC50: 0.1 nM
[23]
  ID50: 0.13 mg/kg
[25]
  ID50: 0.2 mg/kg
[26]
  Activity: 9%

## C[C@@H](O[C@H]1CC[C@@H]2CNC[C@H]2[C@@H]1c1ccc(F)cc1)c1cc(C(F)(F)F)cc(C(F)(F)F)c1
[22]
  IC50: 0.15 nM
[26]
  Activity: 44%

## CNC(=O)N1C[C@H]2CC[C@H](O[C@H](C)c3cc(C(F)(F)F)cc(C(F)(F)F)c3)[C@@H](c3ccc(F)cc3)[C@@H]2C1
[22]
  IC50: 0.09 nM
[26]
  Activity: 58%

## C[C@@H](O[C@H]1CN(C2=CC(=O)CC2)C[C@@H]1c1ccc(F)cc1)c1cc(C(F)(F)F)cc(C(F)(F)F)c1
[29]
  Activity: >=90%
[30]
  Activity: 50%

## C[C@@H](O[C@H]1CC[C@@H]2CN(C3=CC(=O)CCC3)C[C@H]2[C@@H]1c1ccc(F)cc1)c1cc(C(F)(F)F)cc(C(F)(F)F)c1
[22]
  IC50: 0.13 nM
[23]
  ID50: 0.18 mg/kg
[25]
  ID50: 0.3 mg/kg
[26]
  Activity: 4%
